Assay results published in ChEMBL document CHEMBL1144907, “Novel sst(4)-selective somatostatin (SRIF) agonists. 3. Analogues amenable to radiolabeling” (J Med Chem, 2003).
Numbered stars: 1 amine (or outer) side, 2 acyl side, 3 side chain; on linkers, the order of the positions; unused ones are H or OH. Bridge positions count the residues as written; N and C are the ends. Square brackets hold non-standard residues; d marks the D form. Peptide text beside a SMILES is read from it. * marks the point of attachment. Tyr(Nα-carbamoyl) = NC(=O)N[C@@H](Cc1ccc(O)cc1)C(=O)*; X3 = C[C@H](c1c[nH]c2ccccc12)[C@@H](N[*:1])C(=O)[*:2]; Trp(βS-Me) = C[C@@H](c1c[nH]c2ccccc12)[C@H](N)C(=O)O

How the values were obtained:
[1] = target: Somatostatin receptor type 1 (Homo sapiens, UniProt P30872); assay: Binding affinity towards human somatostatin receptor type 1 using [125I][Leu8,D-Trp22,Tyr25]SRIF-28 as radioligand.
Sequence of Somatostatin receptor type 1 (P30872 whole entry): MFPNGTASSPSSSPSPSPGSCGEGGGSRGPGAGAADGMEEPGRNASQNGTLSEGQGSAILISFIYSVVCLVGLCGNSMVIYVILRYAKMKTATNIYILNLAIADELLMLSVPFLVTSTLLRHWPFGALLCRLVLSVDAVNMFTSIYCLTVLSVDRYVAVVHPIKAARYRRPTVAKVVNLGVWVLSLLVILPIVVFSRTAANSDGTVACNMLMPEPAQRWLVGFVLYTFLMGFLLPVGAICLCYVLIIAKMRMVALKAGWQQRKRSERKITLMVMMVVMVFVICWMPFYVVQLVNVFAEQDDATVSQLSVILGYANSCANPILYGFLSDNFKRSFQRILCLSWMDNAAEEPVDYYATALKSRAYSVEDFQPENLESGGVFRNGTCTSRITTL
Method in brief: (§1)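 Receptor autoradiography on 20-µm cryostat sections of pellets of cells stably expressing the cloned human receptor. Cell hosts: sst1 CHO-K1, sst2 CCL39, sst3 CCL39, sst5 CHO-K1. Sections were incubated with radioligand at 30 000 cpm/100 µL and displaced by unlabeled peptide from 0.1 to 1000 nM. SRIF-28 was run in parallel as control. IC50 was obtained by computer-assisted image quantification against calibrated isotope tissue standards.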

[2] = target: Somatostatin receptor type 2 (Homo sapiens, UniProt P30874); assay: Binding affinity towards human somatostatin receptor type 2 using [125I][Leu8,D-Trp22,Tyr25]SRIF-28 as radioligand.; method in brief: as §1
Sequence of Somatostatin receptor type 2 (P30874 whole entry): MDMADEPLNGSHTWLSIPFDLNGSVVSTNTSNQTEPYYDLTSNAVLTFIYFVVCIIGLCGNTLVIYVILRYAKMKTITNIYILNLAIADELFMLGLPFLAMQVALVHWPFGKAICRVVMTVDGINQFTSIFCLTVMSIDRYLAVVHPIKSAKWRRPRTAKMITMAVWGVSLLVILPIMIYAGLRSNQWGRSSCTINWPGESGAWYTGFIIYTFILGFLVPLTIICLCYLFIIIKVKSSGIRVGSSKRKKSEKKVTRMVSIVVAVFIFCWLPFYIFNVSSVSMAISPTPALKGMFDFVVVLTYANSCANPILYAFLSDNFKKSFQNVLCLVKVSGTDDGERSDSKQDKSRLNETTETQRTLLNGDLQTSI

[3] = target: Somatostatin receptor type 4 (Homo sapiens, UniProt P31391); assay: Binding affinity towards human somatostatin receptor type 4 using [125I][Leu8,D-Trp22,Tyr25]SRIF-28 as radioligand.
Sequence of Somatostatin receptor type 4 (P31391 whole entry): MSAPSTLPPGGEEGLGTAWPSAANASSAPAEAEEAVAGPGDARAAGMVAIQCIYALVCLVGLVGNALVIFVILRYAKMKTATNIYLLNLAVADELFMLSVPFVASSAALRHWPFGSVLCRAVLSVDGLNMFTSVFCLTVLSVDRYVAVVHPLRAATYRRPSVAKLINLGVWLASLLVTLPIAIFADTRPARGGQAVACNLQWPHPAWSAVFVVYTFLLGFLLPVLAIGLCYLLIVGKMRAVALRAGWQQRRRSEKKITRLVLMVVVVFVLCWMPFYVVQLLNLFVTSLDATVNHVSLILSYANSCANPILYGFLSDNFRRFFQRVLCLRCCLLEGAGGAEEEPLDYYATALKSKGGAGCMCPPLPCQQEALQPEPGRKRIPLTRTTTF

[4] = target: Somatostatin receptor type 5 (Homo sapiens, UniProt P35346); assay: Binding affinity towards human somatostatin receptor type 5 using [125I][Leu8,D-Trp22,Tyr25]SRIF-28 as radioligand.; method in brief: as §1
Sequence of Somatostatin receptor type 5 (P35346 whole entry): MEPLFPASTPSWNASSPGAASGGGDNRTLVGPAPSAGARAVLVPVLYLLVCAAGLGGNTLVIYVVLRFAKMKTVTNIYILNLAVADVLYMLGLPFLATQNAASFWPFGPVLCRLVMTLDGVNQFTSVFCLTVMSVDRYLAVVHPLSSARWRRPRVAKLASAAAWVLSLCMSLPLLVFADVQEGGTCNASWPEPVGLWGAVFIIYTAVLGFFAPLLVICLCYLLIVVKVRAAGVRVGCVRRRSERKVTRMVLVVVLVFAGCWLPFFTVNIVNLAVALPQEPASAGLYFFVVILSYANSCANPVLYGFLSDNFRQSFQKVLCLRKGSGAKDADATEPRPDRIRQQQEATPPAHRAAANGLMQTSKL

[5] = target: Somatostatin receptor type 3 (Homo sapiens, UniProt P32745); assay: Binding affinity towards human somatostatin receptor type 3 using [125I][Leu8,D-Trp22,Tyr25]SRIF-28 as radioligand.; method in brief: as §1
Sequence of Somatostatin receptor type 3 (P32745 whole entry): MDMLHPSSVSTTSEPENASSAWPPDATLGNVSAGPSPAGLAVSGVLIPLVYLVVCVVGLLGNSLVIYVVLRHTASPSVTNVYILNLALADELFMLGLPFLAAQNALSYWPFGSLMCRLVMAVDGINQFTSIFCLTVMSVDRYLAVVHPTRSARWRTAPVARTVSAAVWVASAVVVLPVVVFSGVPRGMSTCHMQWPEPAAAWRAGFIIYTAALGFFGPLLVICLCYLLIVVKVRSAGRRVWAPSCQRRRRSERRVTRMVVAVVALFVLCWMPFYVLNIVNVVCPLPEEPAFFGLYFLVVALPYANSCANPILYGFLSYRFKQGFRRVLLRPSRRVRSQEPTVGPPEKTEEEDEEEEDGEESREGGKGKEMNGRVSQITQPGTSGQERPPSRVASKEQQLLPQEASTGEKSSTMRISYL

Structure (SMILES) | IC50 [1] | IC50 [2] | IC50 [3] | IC50 [4] | IC50 [5]
C[C@@H](O)[C@@H]1NC(=O)[C@H](CCCCN)NC(=O)[C@@H](Cc2c[nH]c3ccccc23)NC(=O)[C@H](Cc2ccccc2)NC(=O)[C@H](Cc2ccccc2)NC(=O)[C@@H](N)CSSC[C@@H](C(=O)O)NC(=O)[C@H](Cc2ccc(O)cc2)NC1=O (stereo in doubt) | 10.3 nM | 15.5 nM | 0.51 nM | 4.8 nM | 8.2 nM
C[C@@H](O)[C@@H]1NC(=O)[C@H](CCCCN)NC(=O)[C@H](Cc2c[nH]c3ccccc23)NC(=O)[C@H](CCCN)NC(=O)[C@H](Cc2ccccc2)NC(=O)[C@@H](NC(=O)[C@H](Cc2ccc(O)cc2)NC(N)=O)CSSC[C@@H](C(=O)O)NC(=O)[C@H](Cc2ccccc2)NC1=O | 99 nM | 561 nM | 2.1 nM | – | > 1000 nM
C[C@@H](O)[C@@H]1NC(=O)[C@H](CCCCN)NC(=O)[C@H](Cc2c[nH]c3ccccc23)NC(=O)[C@H](Cc2ccc(N)cc2)NC(=O)[C@H](Cc2ccccc2)NC(=O)[C@@H](N)CSSC[C@@H](C(=O)O)NC(=O)[C@H](Cc2ccccc2)NC1=O | – | – | – | – | > 1000 nM
C[C@@H](O)[C@@H]1NC(=O)[C@H](CCCCN)NC(=O)[C@@H](Cc2c[nH]c3ccccc23)NC(=O)[C@H](Cc2ccc(O)cc2)NC(=O)[C@H](Cc2ccccc2)NC(=O)[C@@H](N)CSSC[C@@H](C(=O)O)NC(=O)[C@H](Cc2ccccc2)NC1=O | 117 nM | 25.7 nM | 1.8 nM | 20.3 nM | 35.7 nM
C[C@@H](O)[C@@H]1NC(=O)[C@H](CCCCN)NC(=O)[C@H](Cc2c[nH]c3ccccc23)NC(=O)[C@H](Cc2ccccc2)NC(=O)[C@H](Cc2ccccc2)NC(=O)[C@@H](N)CSSC[C@@H](C(=O)O)NC(=O)[C@H](Cc2ccccc2)NC1=O (H-CFFWKTFC-OH; disulfide 1-8) | 5.3 nM | 130 nM | 0.7 nM | 14 nM | 13 nM
C[C@@H]1NC(=O)[C@H](Cc2ccccc2)NC(=O)[C@@H](N)CSSC[C@@H](C(=O)O)NC(=O)[C@H](Cc2ccccc2)NC(=O)[C@H]([C@@H](C)O)NC(=O)[C@H](CCCCN)NC(=O)[C@@H](Cc2c[nH]c3ccccc23)NC1=O | > 1000 nM | – | – | – | –
C[C@@H](O)[C@@H]1NC(=O)[C@H](CCCCN)NC(=O)[C@@H](Cc2c[nH]c3ccccc23)NC(=O)[C@H](Cc2ccc(N)cc2)NC(=O)[C@H](Cc2ccccc2)NC(=O)[C@@H](NC(N)=O)CSSC[C@@H](C(=O)O)NC(=O)[C@H](Cc2ccc(O)cc2)NC1=O | > 1000 nM | – | – | – | –
C[C@@H](O)[C@@H]1NC(=O)[C@H](CCCCN)NC(=O)[C@H]([C@@H](C)c2c[nH]c3ccccc23)NC(=O)[C@H](Cc2ccccc2)NC(=O)[C@H](Cc2ccccc2)NC(=O)[C@@H](N)CSSC[C@@H](C(=O)O)NC(=O)[C@H](Cc2ccccc2)NC1=O (H-CFF[Trp(βS-Me)]KTFC-OH; disulfide 1-8) | 21 nM | 27 nM | 1.8 nM | 221 nM | 330 nM
C[C@@H](O)[C@@H]1NC(=O)[C@H](CCCCN)NC(=O)[C@@H](Cc2c[nH]c3ccccc23)NC(=O)[C@H](Cc2ccccc2)NC(=O)[C@H](Cc2ccccc2)NC(=O)[C@@H](NC(N)=O)CSSC[C@@H](C(=O)O)NC(=O)[C@H](Cc2ccc(O)cc2)NC1=O (stereo in doubt) | 55 nM | 52 nM | 1 nM | – | 16 nM
C[C@@H](O)[C@@H]1NC(=O)[C@H](CCCCN)NC(=O)[C@H](Cc2c[nH]c3ccccc23)NC(=O)[C@H](Cc2ccc(N)cc2)NC(=O)[C@H](Cc2ccccc2)NC(=O)[C@@H](NC(=O)[C@H](Cc2ccc(O)c(I)c2)NC(N)=O)CSSC[C@@H](C(=O)O)NC(=O)[C@H](Cc2ccccc2)NC1=O | > 1000 nM | > 1000 nM | 8.8 nM | 990 nM | 325 nM
C[C@H](c1c[nH]c2ccccc12)[C@H]1NC(=O)[C@H](Cc2ccccc2)NC(=O)[C@H](Cc2ccccc2)NC(=O)[C@@H](N)CSSC[C@@H](C(=O)O)NC(=O)[C@H](Cc2ccccc2)NC(=O)[C@H]([C@@H](C)O)NC(=O)[C@H](CCCCN)NC1=O (H-CFF[X3]KTFC-OH; disulfide 1-8) | 49 nM | 40 nM | 4 nM | 42 nM | 53 nM
C[C@@H](O)[C@@H]1NC(=O)[C@H](CCCCN)NC(=O)[C@H](Cc2c[nH]c3ccccc23)NC(=O)[C@H](Cc2ccc(N)cc2)NC(=O)[C@H](Cc2ccccc2)NC(=O)[C@@H](NC(N)=O)CSSC[C@@H](C(=O)O)NC(=O)[C@H](Cc2ccc(O)cc2)NC1=O | – | > 1000 nM | – | – | –
C[C@@H](O)[C@@H]1NC(=O)[C@H](CCCCN)NC(=O)[C@H](Cc2c[nH]c3ccccc23)NC(=O)[C@H](Cc2ccccc2)NC(=O)[C@H](Cc2ccccc2)NC(=O)[C@@H](NC(=O)[C@@H](N)Cc2ccc(O)cc2)CSSC[C@@H](C(=O)O)NC(=O)[C@H](Cc2ccccc2)NC1=O (H-YCFFWKTFC-OH; disulfide 2-9) | 13 nM | 179 nM | 1.6 nM | – | 57 nM
C[C@@H](O)[C@@H]1NC(=O)[C@H](CCCCN)NC(=O)[C@H](Cc2c[nH]c3ccccc23)NC(=O)[C@H](Cc2ccc(O)cc2)NC(=O)[C@H](Cc2ccccc2)NC(=O)[C@@H](N)CSSC[C@@H](C(=O)O)NC(=O)[C@H](Cc2ccccc2)NC1=O | 27 nM | 54 nM | 1.3 nM | 63 nM | 22 nM
CC(O)[C@@H]1NC(=O)[C@H](CCCCN)NC(=O)[C@H](Cc2c[nH]c3ccccc23)NC(=O)[C@H](Cc2ccc(N)cc2)NC(=O)C(Cc2ccccc2)NC(=O)C(NC(N)=O)CSSC[C@@H](C(=O)O)NC(=O)[C@H](Cc2ccccc2)NC1=O (single isomer, unassigned) | – | > 1000 nM | 1.5 nM | > 1000 nM | –
COC(=O)[C@H](CCCN=C(N)N)NC(=O)CCCc1c(-c2ccccc2)[nH]c2c(F)cc(F)cc12 | – | – | 4.2 nM | – | –
C[C@@H]1NC(=O)[C@H](Cc2ccccc2)NC(=O)[C@@H](NC(=O)[C@@H](N)Cc2ccc(O)cc2)CSSC[C@@H](C(=O)O)NC(=O)[C@H](Cc2ccccc2)NC(=O)[C@H]([C@@H](C)O)NC(=O)[C@H](CCCCN)NC(=O)[C@@H]([C@@H](C)c2c[nH]c3ccccc23)NC1=O | > 1000 nM | 46 nM | 5.6 nM | – | 381 nM
C[C@@H](O)[C@@H]1NC(=O)[C@H](CCCCN)NC(=O)[C@@H](Cc2c[nH]c3ccccc23)NC(=O)[C@H](Cc2ccccc2)NC(=O)[C@H](Cc2ccccc2)NC(=O)[C@@H](N)CSSC[C@@H](C(=O)O)NC(=O)[C@H](Cc2ccccc2)NC1=O (H-CFF[dW]KTFC-OH; disulfide 1-8) | 27 nM | 41 nM | 1.8 nM | 46 nM | 13 nM
C[C@@H]1NC(=O)[C@H](Cc2ccccc2)NC(=O)[C@@H](N)CSSC[C@@H](C(=O)O)NC(=O)[C@H](Cc2ccccc2)NC(=O)[C@H]([C@@H](C)O)NC(=O)[C@H](CCCCN)NC(=O)[C@H](Cc2c[nH]c3ccccc23)NC1=O | > 1000 nM | – | – | – | –
C[C@@H]1NC(=O)[C@H](Cc2ccccc2)NC(=O)[C@@H](NC(=O)[C@@H](N)Cc2ccc(O)c(I)c2)CSSC[C@@H](C(=O)O)NC(=O)[C@H](Cc2ccccc2)NC(=O)[C@H]([C@@H](C)O)NC(=O)[C@H](CCCCN)NC(=O)[C@H](Cc2c[nH]c3ccccc23)NC1=O | > 1000 nM | > 1000 nM | 3.5 nM | > 1000 nM | 1020 nM
C[C@@H]1NC(=O)[C@H](Cc2ccccc2)NC(=O)[C@@H](NC(=O)[C@H](Cc2ccc(O)cc2)NC(N)=O)CSSC[C@@H](C(=O)O)NC(=O)[C@H](Cc2ccccc2)NC(=O)[C@H]([C@@H](C)O)NC(=O)[C@H](CCCCN)NC(=O)[C@H](Cc2c[nH]c3ccccc23)NC1=O ({Tyr(Nα-carbamoyl)}-CFAWKTFC-OH; disulfide 1-8) | > 1000 nM | – | 2.4 nM | > 1000 nM | –
C[C@@H](O)[C@@H]1NC(=O)[C@H](CCCCN)NC(=O)[C@H]([C@@H](C)c2c[nH]c3ccccc23)NC(=O)[C@H](Cc2ccccc2)NC(=O)[C@H](Cc2ccccc2)NC(=O)[C@@H](NC(=O)[C@@H](N)Cc2ccc(O)cc2)CSSC[C@@H](C(=O)O)NC(=O)[C@H](Cc2ccccc2)NC1=O (H-YCFF[Trp(βS-Me)]KTFC-OH; disulfide 2-9) | 88 nM | 48 nM | 0.9 nM | – | 116 nM
C[C@@H](O)[C@@H]1NC(=O)[C@H](CCCCN)NC(=O)[C@H](Cc2c[nH]c3ccccc23)NC(=O)[C@H](Cc2ccccc2)NC(=O)[C@H](Cc2ccccc2)NC(=O)[C@@H](N)CSSC[C@@H](C(=O)O)NC(=O)[C@H](Cc2ccc(O)cc2)NC1=O (stereo in doubt) | 6.5 nM | 43 nM | 1.3 nM | 24 nM | 10 nM
C[C@@H]1NC(=O)[C@H](Cc2ccccc2)NC(=O)[C@@H](NC(=O)[C@@H](N)Cc2ccc(O)cc2)CSSC[C@@H](C(=O)O)NC(=O)[C@H](Cc2ccccc2)NC(=O)[C@H]([C@@H](C)O)NC(=O)[C@H](CCCCN)NC(=O)[C@H](Cc2c[nH]c3ccccc23)NC1=O | > 1000 nM | – | – | – | –
